We go through five molecules from ChEMBL document CHEMBL1250499, “Chiral 6-hydroxymethyl-1H,3H-pyrrolo[1,2-c]thiazoles: novel antitumor DNA monoalkylating agents” (Eur J Med Chem, 2010).

What all share (format): functional, cell-based
The subject of experiment [1] is WiDr. Kind of experiment: Cytotoxicity against human WiDr cells after 72 hrs by MTT assay. Summed up: (§1)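 Cells grown in DMEM with 10% heat-inactivated FBS, 1% penicillin–streptomycin and 100 μM sodium pyruvate at 37 °C, 5% CO2. Seeded at 50 000 cells/mL, attached overnight, then exposed to successive DMSO dilutions of compound. Proliferation read by MTT colorimetric assay as % inhibition versus DMSO-only controls. IC50 from dose-response curves by exponential decay fit (r2 > 0.9). Duplicates, three independent sets.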

Experiment [2] deals with A-375. The experiment can be described thus: Cytotoxicity against human A375 cells after 96 hrs by MTT assay. Conditions: A-375, 96 h. An outline of the steps: as §1
Experiment [3] has as its system WiDr. The experiment can be described thus: Cytotoxicity against human WiDr cells after 96 hrs by MTT assay. Summed up:
as §1

Experiment [4] relates to MCF7. Kind of experiment: Cytotoxicity against human MCF7 cells after 24 hrs by MTT assay. Conditions: MCF7, 24 h. Summed up:
as §1

The test system of experiment [5] is A-375. Kind of experiment: Cytotoxicity against human A375 cells after 72 hrs by MTT assay. Conditions: A-375, 72 h. Summed up: as §1
The test system of experiment [6] is MCF7. Kind of experiment: Cytotoxicity against human MCF7 cells after 72 hrs by MTT assay. Conditions: MCF7, 72 h. An outline of the steps:
as §1

Experiment [7] deals with MCF7. The experiment can be described thus: Cytotoxicity against human MCF7 cells after 48 hrs by MTT assay. Conditions: MCF7, 48 h. An outline of the steps: as §1
In experiment [8] the test system is WiDr. Kind of experiment: Cytotoxicity against human WiDr cells after 24 hrs by MTT assay. An outline of the steps: as §1
Experiment [9] has as its system A-375. Kind of experiment: Cytotoxicity against human A375 cells after 48 hrs by MTT assay. Particulars: A-375, 48 h. An outline of the steps: as §1
Experiment [10] has as its system MCF7. Kind of experiment: Cytotoxicity against human MCF7 cells after 96 hrs by MTT assay. Particulars: MCF7, 96 h. An outline of the steps:
as §1

For experiment [11], the system named is WiDr. The experiment can be described thus: Cytotoxicity against human WiDr cells after 48 hrs by MTT assay. An outline of the steps: as §1
Experiment [12] relates to A-375. Kind of experiment: Cytotoxicity against human A375 cells after 24 hrs by MTT assay. Particulars: A-375, 24 h. An outline of the steps: as §1

For `Cc1c(COC(=O)NCc2ccccc2)cc2n1[C@@H](c1ccccc1)SC2`, the half-inhibitory concentration (IC50) in the experiment with WiDr [1] worked out at 8.7 µM; in the experiment on A-375 [2], 27.6 µM; in the experiment on WiDr [3] it was 14.8 µM; in the experiment on MCF7 [4], 8.8 µM; in the experiment on A-375 [5], 42.1 µM; in the experiment with MCF7 [6], 2.2 µM. Further, the IC50 was 4.4 µM with MCF7 [7]; 30.9 µM with WiDr [8]; 32.4 µM in the experiment with A-375 [9]; 1.9 µM in the experiment on MCF7 [10]; 8.7 µM in the experiment on WiDr [11]; 37.4 µM with A-375 [12].

Take `COC(=O)c1cc2n(c1C)[C@@H](c1ccccc1)SC2`: the half-maximal inhibitory concentration (IC50) amounted to 44.6 µM in the experiment on WiDr [1]; 40 µM with A-375 [2]; 40.9 µM in the experiment on WiDr [3]; 128 µM in the experiment on MCF7 [4]; 56.2 µM in the experiment on A-375 [5]; 48.8 µM with MCF7 [6]. Moreover, the IC50 with MCF7 [7] was determined as 55.5 µM; in the experiment with WiDr [8], 54.2 µM; in the experiment with A-375 [9], 65.1 µM; in the experiment with MCF7 [10] it was 30.6 µM; with WiDr [11] it was 57.1 µM; in the experiment on A-375 [12], 73.5 µM.

Regarding `Cc1cc(CO)c2n1[C@@H](c1ccccc1)SC2`, the IC50 stood at 63.5 µM with WiDr [1]; 45.3 µM in the experiment with A-375 [2]; 65.1 µM with WiDr [3]; 110 µM in the experiment on MCF7 [4]; 62.1 µM in the experiment on A-375 [5]; 29.9 µM in the experiment on MCF7 [6]. Moreover, the IC50 in the experiment with MCF7 [7] amounted to 63.9 µM; in the experiment with WiDr [8] it was 144 µM; in the experiment with A-375 [9], 106 µM; with MCF7 [10] it was 19.9 µM; in the experiment on WiDr [11], 95.3 µM; in the experiment with A-375 [12] it was 128 µM.

Consider `Cc1c(CO)c(CO)c2n1[C@@H](c1ccccc1)SC2`, for which the IC50 is 7.1 µM in the experiment with WiDr [1]; 16.9 µM in the experiment with A-375 [2]; 3.2 µM in the experiment with WiDr [3]; 12.2 µM in the experiment with MCF7 [4]; 27.2 µM in the experiment with A-375 [5]; 1 µM with MCF7 [6]. Besides, the IC50 stood at 1.9 µM in the experiment with MCF7 [7]; 60 µM in the experiment on WiDr [8]; 36.1 µM in the experiment on A-375 [9]; 0.6 µM with MCF7 [10]; 9.1 µM with WiDr [11]; 97.3 µM in the experiment on A-375 [12].

Regarding `Cc1c(CO)cc2n1[C@@H](c1ccccc1)SC2`, the IC50 in the experiment with WiDr [1] came out at 15.4 µM; in the experiment on A-375 [2], 36.8 µM; in the experiment with WiDr [3] it was 11 µM; with MCF7 [4], 26.4 µM; in the experiment with A-375 [5] it was 62.9 µM; in the experiment on MCF7 [6] it was 2.4 µM. In addition, the IC50 amounted to 4.3 µM in the experiment on MCF7 [7]; 55.5 µM with WiDr [8]; 69.8 µM with A-375 [9]; 1.9 µM with MCF7 [10]; 17.1 µM with WiDr [11]; 103 µM in the experiment on A-375 [12].
